Results: ChEMBL document CHEMBL1133085, “Synthesis, antibacterial, and cytotoxic evaluation of certain 7-substituted norfloxacin derivatives” (2000)
In brackets after ≈: the same amount, converted by molar mass.

Assays:
Type in all cases: functional
[1] = Mean value (average log GI50) over all cell lines tested
How it was run: (§1)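 NCI in vitro human tumour cell line panel screen. Growth inhibition is expressed as log GI₅₀ (M), the concentration reducing cell growth to 50% of controls. The mean is the average log GI₅₀ across all cell lines tested.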

[2] = tested on: UO-31; assay: In vitro inhibitory activity for human renal cancer cell line UO-31 was determined.; how it was run: as §1
[3] = tested on: CAKI-1; assay: In vitro inhibitory activity for human renal cancer cell line CAK-1 was determined.; how it was run: as §1
[4] = tested on: Enterococcus faecalis; assay: In vitro antimicrobial activity against Enterococcus faecalis (vancomycin-resistant) was determined
How it was run: (§2)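 Broth dilution in tryptic soy broth with 7% calf serum against clinical isolates (vancomycin-resistant E. faecalis; erythromycin/ampicillin-resistant S. pneumoniae) at 1-5 × 10⁵ CFU/mL. DMSO serial dilutions were added 1:100, giving a top concentration of 300 µM and at most 1% DMSO. Incubated 20-72 h at 37 °C. MIC (µM) read by visual turbidity or microscopy. Vehicle and reference controls; duplicate.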

[5] = tested on: Escherichia coli; assay: In vitro antimicrobial activity against Escherichia coli was determined
How it was run: (§3)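 Broth microdilution MIC in nutrient broth with 1-5 × 10⁵ CFU/mL inoculum. Compounds were dissolved in 100% DMSO and serially diluted in DMSO, starting at 300 µM final with at most 1% DMSO. Plates were incubated at 37 °C for 20-72 h. MIC was read by visual turbidity or microscopy. Vehicle and reference controls were included, and tests were run in duplicate.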

[6] = tested on: Klebsiella pneumoniae; assay: In vitro antimicrobial activity against Klebsiella pneumoniae was determined; how it was run: as §3
[7] = In vitro antimicrobial activity against Mycobacterium ranae was determined
How it was run: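 MIC determined in brain heart infusion broth containing 1-5 × 10⁵ CFU/mL. Compounds in DMSO were serially diluted, starting at 300 µM final with 1% DMSO maximum. Incubation was at 37 °C for 20-72 h, with visual turbidity or microscope read-out. Vehicle and reference controls were included, and assays were run in duplicate.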

[8] = tested on: Pseudomonas aeruginosa; assay: In vitro antimicrobial activity against Pseudomonas aeruginosa was determined; how it was run: as §3
[9] = tested on: Proteus vulgaris; assay: In vitro antimicrobial activity against Proteus vulgaris was determined
How it was run: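 MIC determined in Mueller-Hinton broth inoculated at 1-5 × 10⁵ CFU/mL. DMSO serial dilutions of compounds were used, with a top final concentration of 300 µM and DMSO at most 1%. Incubation was at 37 °C for 20-72 h. Growth was judged by turbidity or microscopy. Vehicle and reference controls were included, with duplicate assays.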

[10] = tested on: Staphylococcus aureus; assay: In vitro antimicrobial activity against Staphylococcus aureus (methicillin-resistant) was determined
How it was run: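 MRSA in Mueller-Hinton broth at 1-5 × 10⁵ CFU/mL. Compound serial dilutions in 100% DMSO were added 1:100, giving a maximal test concentration of 300 µM and at most 1% DMSO. Plates were held 20-72 h at 37 °C. MIC (µM) was taken from visual turbidity or microscopic growth. Vehicle and reference-agent controls; run in duplicate.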

[11] = In vitro antimicrobial activity against […] (erythromycin and ampicillin-resistant) was determined; conditions: Streptococcus pneumoniae; how it was run: as §2
[12] = tested on: RXF 393; assay: In vitro inhibitory activity for human renal cancer cell line RXF-393 was determined.; how it was run: as §1

SMILES | Mean [1] | GI50 [2] | GI50 [3] | MIC [4] | MIC [5] | MIC [6] | MIC [7] | MIC [8] | MIC [9] | MIC [10] | MIC [11] | GI50 [12]
C=C1CC(CN2CCN(c3cc4c(cc3F)c(=O)c(C(=O)O)cn4CC)CC2)(c2ccc(OC)cc2)OC1=O (configuration not stated) | -5.19 | 2750 nM | 5130 nM | – | – | – | – | – | – | – | – | –
CCn1cc(C(=O)O)c(=O)c2cc(F)c(N3CCN(C/C(C)=N/O)CC3)cc21 | >-4 | 39800 nM | > 100000 nM | 30 µM (≈ 11.7 µg/mL) | 0.51 µM (≈ 0.199 µg/mL) | 0.13 µM (≈ 0.0508 µg/mL) | 32 µM (≈ 12.5 µg/mL) | 16 µM (≈ 6.25 µg/mL) | 2 µM (≈ 0.781 µg/mL) | 0.51 µM (≈ 0.199 µg/mL) | 30 µM (≈ 11.7 µg/mL) | > 100000 nM
CCn1cc(C(=O)O)c(=O)c2cc(F)c(N3CCN(C/C(=N/O)c4ccccc4)CC3)cc21 | -4.53 | 309 nM | 32400 nM | > 200 µM | 0.86 µM (≈ 0.389 µg/mL) | 0.22 µM (≈ 0.0995 µg/mL) | 55.3 µM (≈ 25 µg/mL) | 13.8 µM (≈ 6.24 µg/mL) | 3.45 µM (≈ 1.56 µg/mL) | 0.44 µM (≈ 0.199 µg/mL) | > 200 µM | 36300 nM
CCn1cc(C(=O)O)c(=O)c2cc(F)c(N3CCN(CC(=O)c4ccc(OC)cc4)CC3)cc21 | – | – | – | > 200 µM | 0.83 µM (≈ 0.388 µg/mL) | 0.053 µM (≈ 0.0248 µg/mL) | > 200 µM | 13.4 µM (≈ 6.26 µg/mL) | 0.83 µM (≈ 0.388 µg/mL) | 6.7 µM (≈ 3.13 µg/mL) | > 200 µM | –
C=C1CC(CN2CCN(c3cc4c(cc3F)c(=O)c(C(=O)O)cn4CC)CC2)(c2ccccc2)OC1=O (configuration not stated) | -5.47 | 1580 nM | 1860 nM | – | 98.9 µM (≈ 50 µg/mL) | 12.4 µM (≈ 6.27 µg/mL) | > 200 µM | > 200 µM | > 200 µM | 1.54 µM (≈ 0.779 µg/mL) | – | –
CCn1cc(C(=O)O)c(=O)c2cc(F)c(N3CCN(C/C(=N/O)c4ccc(F)cc4)CC3)cc21 | -4.67 | 132 nM | 1910 nM | > 200 µM | 6.38 µM (≈ 3 µg/mL) | 0.21 µM (≈ 0.0988 µg/mL) | > 200 µM | > 200 µM | 6.38 µM (≈ 3 µg/mL) | 2.13 µM (≈ 1 µg/mL) | > 200 µM | 170 nM
CCn1cc(C(=O)O)c(=O)c2cc(F)c(N3CCN(C/C(=N\O)c4ccc(Cl)cc4)CC3)cc21 | -5.03 | 28.8 nM | 398 nM | > 200 µM | 6.16 µM (≈ 3 µg/mL) | 0.21 µM (≈ 0.102 µg/mL) | > 200 µM | > 200 µM | 6.16 µM (≈ 3 µg/mL) | > 200 µM | > 200 µM | 724 nM
CCn1cc(C(=O)O)c(=O)c2cc(F)c(N3CCN(C/C(=N\O)c4ccc(OC)cc4)CC3)cc21 | -4.5 | 550 nM | 6920 nM | 3.23 µM (≈ 1.56 µg/mL) | 1.62 µM (≈ 0.782 µg/mL) | 0.027 µM (≈ 0.013 µg/mL) | 104 µM (≈ 50.2 µg/mL) | 25.9 µM (≈ 12.5 µg/mL) | 3.23 µM (≈ 1.56 µg/mL) | 0.41 µM (≈ 0.198 µg/mL) | 13 µM (≈ 6.27 µg/mL) | –
CCn1cc(C(=O)O)c(=O)c2cc(F)c(N3CCNCC3)cc21 [NORFLOXACIN] | – | – | – | 9.8 µM (≈ 3.13 µg/mL) | 0.63 µM (≈ 0.201 µg/mL) | 0.041 µM (≈ 0.0131 µg/mL) | 9.8 µM (≈ 3.13 µg/mL) | 1.22 µM (≈ 0.39 µg/mL) | 0.16 µM (≈ 0.0511 µg/mL) | 4.89 µM (≈ 1.56 µg/mL) | 19.6 µM (≈ 6.26 µg/mL) | –
